Jurkat tox 60K: cytotoxic compounds reducing Jurkat cell viability. Jurkat E6.1 viability, ATP luminescence, 48 h. inhibition, % at 4 µM. 1.2% of 56,000 active. AID 463;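 active means inhibition above the mean inhibition of all tested compounds plus 3 SD, cut at about 28% in these data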
M1 agonist: activates the M1 muscarinic receptor. CHO-M1 cells, Fluo-4 calcium fluorescence, agonist mode; hits give high values. B-score at 10 µM. 3% of 64,000 active. AID 626;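 active means fluorescence rise, raw or as B-score row- and column-corrected plate score, outside the 99.7% band of its plate's samples, either direction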
D1 allo mod: D1 dopamine receptor (human) allosteric modulation; P21728; HEK293 D1, CRE-luciferase, dopamine EC30 potentiation; actives deviate in either direction; B-score at 10 µM; 5.9% of 58,000 active; AID 641;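 active means luminescence count or its row- and column-corrected plate score outside the 99.7% band of the plate's sample wells, on either side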
mHtt clearance: mutant huntingtin protein clearance | HeLa Exon1htt(103Q)mCFP, aggregate imaging; zero = plate's median compound well | inhibition, % at 1.5 µM | 0.42% of 47,000 active;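 active means inhibition of aggregate fluorescence above about 70%, also judged a hit by eye on the cell image, limit read from the data, passing the limit was not always enough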;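 further: cells exposed to compound for three days before fixation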
M1 antag: M1 muscarinic receptor (rat) antagonism. P08482. CHO-M1 cells, Fluo-4 calcium, ACh EC80 antagonist mode; hits give low values. B-score at 10 µM. 3.4% of 64,000 active;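 active means calcium fluorescence response, raw or row-and-column corrected B-score, differing from the plate sample mean either way at a set confidence level, mostly lower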
Target sequence (P08482 whole entry, looked up): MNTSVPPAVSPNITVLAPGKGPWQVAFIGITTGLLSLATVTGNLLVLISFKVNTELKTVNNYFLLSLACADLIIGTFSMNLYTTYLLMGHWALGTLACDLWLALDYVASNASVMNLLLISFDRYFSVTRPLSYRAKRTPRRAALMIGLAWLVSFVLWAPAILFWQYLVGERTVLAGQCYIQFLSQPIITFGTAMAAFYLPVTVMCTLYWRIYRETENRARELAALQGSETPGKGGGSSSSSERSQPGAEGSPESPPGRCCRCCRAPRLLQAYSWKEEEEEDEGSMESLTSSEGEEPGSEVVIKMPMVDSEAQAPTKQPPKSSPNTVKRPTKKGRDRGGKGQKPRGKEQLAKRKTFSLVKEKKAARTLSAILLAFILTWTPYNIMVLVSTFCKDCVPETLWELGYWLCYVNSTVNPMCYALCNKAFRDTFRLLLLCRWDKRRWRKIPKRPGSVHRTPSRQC
HEK293 NFkB inh: inhibitors of the PMA/ionomycin-induced NF-kB reporter in HEK293 cells; HEK-293 NF-kB luciferase reporter, luminescence; inhibition, % at 3 µM; 0.21% of 62,000 active;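 active means inhibition above the mean of all tested compounds plus 3 SD, cut at about 40% in these data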;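 further: 0% = stimulated DMSO wells and 100% = 10 µM reference inhibitor 5653914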
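System – HEK-293 cells with stable firefly luciferase reporter driven by four HIV NF-kB elements · Doses – one dose, 3 µM · Schedule – 1 h compound pre-incubation, 16 h PMA/ionomycin at 37 °C · Technique – luminescence from luciferase substrate reagent · Measure – percent inhibition normalized per plate to DMSO and reference-inhibitor controls · Replicates – tested once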
M1 antag conf: confirmation of rat M1 muscarinic receptor antagonists | shares compounds with M1 antag | 43% of 1,700 active | calcium response (max-min fluorescence) at 10 µM | CHO-M1 cells, Fluo-4 calcium, ACh EC80 antagonism; hits give low values;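 active means calcium response below the same-plate mean of wells given acetylcholine alone at its 80%-effect dose, minus 3 SD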;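 further: raw fluorescence intensity difference in arbitrary instrument units and not normalized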
mGluR4 antag: acts on human mGluR4 in M1 antagonist selectivity test | AID 678 | 0.9% of 1,700 active | shares compounds with M1 antag | CHO-mGluR4 calcium flux, Fluo-4 fluorescence, glutamate EC80; hits give low values | fluorescence response (max-min) at 10 µM;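 active means fluorescence response below the plate's average for near-maximal glutamate wells, less 3 SD of those wells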;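 further: raw unnormalized fluorescence span taken in the window right after glutamate addition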
D1 PAM confirm: D1 receptor (human) allosteric modulation, confirmed; shares compounds with D1 allo mod; HEK293 D1 CRE-luciferase, dopamine EC30 potentiation; hits give high values; luminescence at 10 µM; 88% of 2,200 active; AID 642;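 active means luminescence in either of two replicates above the same-plate mean plus 3 SD of the low-dose dopamine control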
D1 no dopamine: D1 (human) signaling in absence of dopamine. shares compounds with D1 allo mod. HEK293 D1 CRE-luciferase, luminescence, no dopamine; hits give high values. 0.8% of 1,900 active. AID 646. luminescence at 10 µM; in the data active means luminescence above about 3900
Isoprot counter: alters isoproterenol CRE-luciferase response in HEK293 cells; AID 647; 63% of 2,200 active; luminescence at 10 µM; HEK293 D1 CRE-luciferase, isoproterenol EC30 counter-screen; hits give high values; shares compounds with D1 allo mod;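 active means luminescence in either replicate above plate mean of wells with a partly effective reference agonist dose plus 3 SD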;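 further: isoproterenol raises cAMP through native beta-adrenoceptor Gs so signal bypasses D1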
Active calls of the source: *; ? = inconclusive; · = no result shown. Compounds with a hit are over-represented: about 9.5% of the library has one in this group of screens.

SMILES | Jurkat tox 60K | M1 agonist | D1 allo mod | mHtt clearance | M1 antag | HEK293 NFkB inh | M1 antag conf | mGluR4 antag | others
Cc1ccccc1C(=O)Nc1cccc(NC(=O)Cn2cnc3c(=O)n(C)c(=O)n(C)c32)c1 | -4 | -0.29 | · | · | 0.0049 | 12 | · | ·
O=C(Nc1ccc(-c2noc(CCc3ccccc3)n2)cc1)c1ccco1 | 8 | -0.83 | -1.3 | · | 0.28 | -8 | · | ·
C=CCNc1ncnc2ccccc12 | 4 | -1 | -0.96 | · | 0.41 | -2 | · | ·
CC(Oc1ccc(Cl)cc1Cl)C(=O)NCc1ccncc1 (stereo unspecified) | · | 0.64 | 6.7* | · | -2.4* | 14 | 605 | 223 | D1 PAM confirm=14184*;D1 no dopamine=1620;Isoprot counter=3668*
COc1ccc(Cl)cc1NC(=S)N1CCN(C(=O)c2ccco2)CC1 | · | · | · | 15 | · | · | · | ·
N#Cc1nc(COc2ccccc2F)oc1N1CCCCCC1 | -2 | 0.39 | 3 | 7 | -1.9* | 11 | 572 | 235
CCOC(=O)Cn1c(=O)oc2cc(S(=O)(=O)N3CCc4ccccc43)ccc21 | 4 | -2.3 | 1.4 | ? | -3.7* | -5 | 533 | 230
CCOC(=O)c1c(C)c(C(=O)NCc2ccc3c(c2)OCO3)c(C)n1C | 0 | 0.38 | 4.3* | · | 0.19 | 12 | · | · | D1 PAM confirm=5908*;D1 no dopamine=1544;Isoprot counter=2440
CC(CCc1ccc(O)cc1)N(C)CCc1ccccc1 (stereo unspecified) | 5 | 0.79 | -2.9 | 5 | -3.1* | -2 | 404* | 241
Cc1cn(C(=O)C(C)N2C(=O)c3ccccc3C2=O)c(C)n1 (stereo unspecified) | · | · | · | 15 | · | · | · | ·
CCN1CCN(c2ncc(C(=O)Nc3c(F)cc(F)cc3Br)c3ccccc23)CC1 | 5 | -1.6 | -1.3 | · | -10* | 8 | 201* | 198
COC(=O)CSc1nc2sc3c(c2c(=O)n1C1CCCCC1)CCN(C)C3 | · | -2.7* | 15* | -9 | -2.7* | · | 486* | 261 | D1 PAM confirm=21932*;D1 no dopamine=1592;Isoprot counter=4432*
O=C(NCCN1CCCC1)c1ccc2c(c1)N(Cc1ccc(F)cc1)C(=O)c1ccccc1S2=O (stereo unspecified) | -4 | 0.013 | · | · | -1.1* | 12 | 505 | 244
CCOC(=O)c1ccc(NC(=O)CC2C(=O)N(c3ccc(F)cc3)C(=O)N2CCC(C)C)cc1 (stereo unspecified) | · | · | · | -40 | · | · | · | ·
O=C(Nc1ccccc1)N1CCN(Cc2ccc3c(c2)OCO3)CC1 | 2 | 0.017 | -0.43 | 23 | -0.0078 | 16 | · | ·
CCC(NC(C)C)C(O)c1ccc(O)c(O)c1 (stereo unspecified) | · | 0.55 | 13* | · | -14* | · | 632 | 248 | D1 PAM confirm=9904*;D1 no dopamine=3836*;Isoprot counter=8388*
COCCN1C(=O)c2oc3ccccc3c(=O)c2C1c1ccc(OC)c(OC)c1 (stereo unspecified) | -2 | -0.6 | · | · | 0.028 | 11 | · | ·
CCc1nc(NCc2ccco2)c2oc3ccccc3c2n1 | · | -0.0089 | 13* | -13 | -3.9* | 11 | 581 | 213 | D1 PAM confirm=3596;Isoprot counter=2292
COC(=O)c1sc2ccccc2c1NC(=O)c1cccs1 | 2 | 0.99 | 19* | -8 | -1.4* | 11 | 642* | 173 | D1 PAM confirm=20828*;D1 no dopamine=1756;Isoprot counter=5680*
CCOC(=O)N1CCN(C(=O)C(C)(C)Oc2ccc(Cl)cc2)CC1 | 7 | -0.25 | 1.9* | -36 | -2.6* | 16 | 525 | 213 | D1 PAM confirm=7408*;D1 no dopamine=1572;Isoprot counter=2568
O=C(Nc1ccc2c(c1)OC1(CCCC1)O2)C1CC1 | -6 | -0.25 | -0.27 | · | -0.82 | 4 | · | ·
CCC(C)NC(=O)c1ccccc1NC(=O)COc1ccc(OC)cc1 (stereo unspecified) | · | · | · | 8 | · | · | · | ·

High-throughput results from PubChem BioAssay.
